# In publication PMC2680181 (Journal of medicinal chemistry, 2009):
# Biological target: T1, human MIF binding to its receptor, CD74 (Homo sapiens, UniProt P14174)
# T1 sequence (P14174 2-115 limits assumed): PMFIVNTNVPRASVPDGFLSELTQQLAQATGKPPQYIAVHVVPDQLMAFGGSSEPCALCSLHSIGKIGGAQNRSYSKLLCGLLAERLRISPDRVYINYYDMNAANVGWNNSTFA
# Assay: MIF-CD74 binding assay
# Conditions: NA = measured, but not active
row,SMILES,IC50 (µM) MIF-CD74 binding assay
1,O=c1oc2c(O)c(O)ccc2cc1-c1nc2ccccc2s1 [Compound 11],inactive
2,CC(=O)Nc1cccc2ccc(-c3cnc4ccccc4c3)nc12 [Compound 28],inactive
3,O=c1c2ccc(F)cc2sn1-c1ccc(Cl)cc1 [Compound 32],inactive

# Second part, the compound after the results:
row,IC50 (µM) MIF-CD74 binding assay,SMILES
1,very weak MIF-CD74 antagonists,O=C(O)c1cc(-n2cnnn2)ccc1O [Compound 15]
2,very weak MIF-CD74 antagonists,O=C(O)c1cc(-n2cnnc2)ccc1Cl [Compound 16]

# Biological target: T2, MIF tautomerase activity (rhMIF) (Homo sapiens, UniProt P14174)
# T2 sequence (P14174 2-115 limits assumed): T1 sequence (P14174 2-115 limits assumed)
# Assay: 4-HPP tautomerase assay
# Format: biochemical
# Conditions: max inhibition printed in place of IC50
# Method in brief: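 Recombinant human MIF (purified) was pre-incubated with test compound. 4-HPP was dissolved in 50 mM ammonium acetate, pH 6.0, equilibrated to room temperature and stored at 4 °C. At 25 °C, 4-HPP was added to a cuvette of 0.435 M boric acid, pH 6.2, plus the enzyme–compound mix. A305 increase was read over 30–90 s, in triplicate. Compounds spanned a 5000-fold concentration range.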
row,maximal inhibition in 4-HPP tautomerase assay,SMILES
1,max 40%,Oc1ccc(/C=C/c2ccc3cccc(O)c3n2)cc1 [Compound 26]
2,max 38%,Oc1ccc2c(c1)oc1ccccc12 [Compound 29]
3,max 30%,O=C(O)c1cccc(-c2cc[nH]n2)c1 [Compound 33]

# Same assay, conditions: substrate 4-HPP; NA = measured, but not active
row,SMILES,IC50 (µM) 4-HPP tautomerase assay
1,CC(=O)Oc1ccc2nc(-c3cc4ccccc4o3)oc(=O)c2c1 [Compound 17],weak tautomerase inhibitors
2,Oc1c(C(Nc2cccc(F)c2)c2ccccn2)ccc2cccnc12 (stereo not drawn) [Compound 18],weak tautomerase inhibitors

# The next lines start with the values.
row,IC50 (µM) 4-HPP tautomerase assay,SMILES
1,inactive,"COC(=O)C[C@H]1CC(c2ccc(O)cc2)=NO1 (racemic) [Compound 9, (S,R)-3-(4-hydroxyphenyl)-4,5-dihydro-5-isoxazole acetic acid methyl ester, reference compound]"
2,weak tautomerase inhibitors,Oc1ccc(/C=C/c2ccc3cccc(O)c3n2)cc1 [Compound 26]

# Biological target: T2, MIF tautomerase activity (rhMIF)
# Assay: Michaelis-Menten analysis of MIF tautomerase with 4-HPP as substrate
# Format: biochemical
# Conditions: Lineweaver-Burk plots, Vmax unchanged
row,mode of tautomerase inhibition,SMILES
1,competitive inhibition,O=C(c1cc2ccccc2o1)N1CCc2ccccc21 [Compound 23]
2,competitive inhibition,Cc1ccc2oc(=O)n(Cc3ccccc3)c2c1 [Compound 24]

# System: MIF tautomerase
# Assay: not given
# Conditions: covalent inhibitor; cited from earlier work
row,SMILES,tautomerase inhibitor potency [µM]
1,"CC(=O)N=C1C=CC(=O)C=C1 [NAPQI, N-acetyl-p-benzoquinone]",40
